In data set [1] the target is T1, Orexin/Hypocretin receptor type 1 (Homo sapiens) (UniProt O43613).
T1 sequence (whole entry): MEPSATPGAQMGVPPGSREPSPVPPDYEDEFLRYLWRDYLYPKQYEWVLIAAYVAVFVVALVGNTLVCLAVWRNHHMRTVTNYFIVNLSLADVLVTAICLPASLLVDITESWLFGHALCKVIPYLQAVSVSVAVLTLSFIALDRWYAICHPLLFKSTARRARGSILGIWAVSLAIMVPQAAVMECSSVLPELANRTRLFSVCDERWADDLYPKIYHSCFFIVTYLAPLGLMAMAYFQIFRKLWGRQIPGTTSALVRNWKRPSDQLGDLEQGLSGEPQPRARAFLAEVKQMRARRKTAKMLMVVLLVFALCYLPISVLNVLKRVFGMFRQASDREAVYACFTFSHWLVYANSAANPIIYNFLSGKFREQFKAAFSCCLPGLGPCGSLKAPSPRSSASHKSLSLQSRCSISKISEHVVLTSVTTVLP
The data set can be described thus: Antagonist activity against human OX1 receptor expressed in CHO cells assessed as reduction in [Ala6,12]orexin-A-induced intracellular Ca2+ mobilization incubated for 30 mins by Fluo-4 AM dye based fluorescence assay. The data set is classed as functional, cell-based. A digest of the protocol: (§1)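 Cells seeded 2.4 × 10⁴/well, cultured 18 h. Loaded with Fluo-4 AM (0.5 µM final) in HBSS, 20 mM HEPES, 0.1% BSA, 2.5 mM probenecid, 0.2 mg/mL amaranth, pH 7.4, 37 °C 1 h. Washed, then antagonist for 30 min at room temperature. Peak minus basal fluorescence normalized to the [Ala6,12]orexin-A maximum. Kb = IC50/(1+[L]/EC50). At least three independent runs in duplicate.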
In general terms: Calcium flux is commonly read through the fluorescence of an indicator in the cells.

For data set [2], the target named is T2, Orexin receptor type 2 (Homo sapiens) (UniProt O43614).
T2 sequence (whole entry): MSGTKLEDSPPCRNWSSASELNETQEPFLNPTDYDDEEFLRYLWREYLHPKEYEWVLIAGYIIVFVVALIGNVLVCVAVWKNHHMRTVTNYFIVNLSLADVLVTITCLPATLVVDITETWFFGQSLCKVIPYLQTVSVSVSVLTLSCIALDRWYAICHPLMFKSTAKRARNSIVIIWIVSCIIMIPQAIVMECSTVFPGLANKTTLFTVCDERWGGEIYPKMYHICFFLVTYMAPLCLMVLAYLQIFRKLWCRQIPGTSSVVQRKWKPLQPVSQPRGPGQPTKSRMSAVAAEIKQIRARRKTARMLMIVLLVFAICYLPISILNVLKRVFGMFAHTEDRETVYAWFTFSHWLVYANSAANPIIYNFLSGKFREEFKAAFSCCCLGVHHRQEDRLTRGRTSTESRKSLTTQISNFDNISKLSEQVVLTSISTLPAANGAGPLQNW
In words: Antagonist activity against human OX2 receptor expressed in CHO cells assessed as reduction in [Ala6,12]orexin-A-induced intracellular Ca2+ mobilization incubated for 30 mins by Fluo-4 AM dye based fluorescence assay. The data set is classed as functional, cell-based. A digest of the protocol: as §1

Data set [3] can be described thus: Half life in human. As to conditions: in vivo. The data set is classed as ADME, organism-based.
The nature of data set [4]: Drug metabolism in human liver microsomes at 5 uM after 15 mins. The data set is classed as ADME. As to conditions: read-out: Drug metabolism. A digest of the protocol:
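Liver microsomes at 1 mg protein/mL with 5 µM compound, incubated 15 min. Value reported as percentage of compound metabolized.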

The record followed here is ChEMBL document CHEMBL3397044, “Discovery and in vitro and in vivo profiles of N-ethyl-N-[2-[3-(5-fluoro-2-pyridinyl)-1H-pyrazol-1-yl]ethyl]-2-(2H-1,2,3-triazol-2-yl)-benzamide as a novel class of dual orexin receptor antagonist” (Bioorg Med Chem, 2015).

What is called Kb is the affinity of an antagonist, worked out from how it opposes an agonist. One may read the half-life as the time needed for the level to fall by half in the phase considered. The low end stands for rapid decline, the high end for slow decline.

Take `CCN(CCn1cc(-c2ccc(F)cn2)cn1)C(=O)c1cc(C)ccc1-n1nccn1`: the results for the Kb in data set [1] and in data set [2] were 3.81 nM and 7.22 nM, respectively.
In the same order, the values of `CCN(CCc1noc(-c2ccc(F)cn2)n1)C(=O)c1cc(C)ccc1-n1nccn1` are 8.09 nM and 23 nM.
As for `CCN(CCn1ccc(-c2ccc(C(F)(F)F)cn2)n1)C(=O)c1cc(C)ccc1-n1nccn1`, the results for the Kb in data set [1] and in data set [2] were 48.6 nM and 902 nM, respectively.
As to `Cc1nc(C(=O)N2CCCC[C@H]2CNC(=O)c2cccc3occc23)c(-c2ccc(F)cc2)s1` [SB-649868], in data set [3], the half-life is 3.4 h.
On to `CCN(CCc1cc(-c2ccc(F)cn2)on1)C(=O)c1cc(C)ccc1-n1nccn1`, for which the antagonist equilibrium constant (Kb) in data set [1] turned out to be 15.2 nM; in data set [2] it was 19.8 nM.
For `CCN(CCn1ccc(-c2ccc(F)cc2)n1)C(=O)c1cc(C)ccc1-n1nccn1`, in that order: 0.32 nM and 1.25 nM.
As for `CCN(CCn1ccc(-c2ccc(F)cn2)n1)C(=O)c1cc(OC)ccc1-n1nccn1`, the Kb in data set [1] is 119 nM; in data set [2], 638 nM.
In the same order, the values of `CCN(CCn1ccc(-c2cccc(C)n2)n1)C(=O)c1cc(C)ccc1-n1nccn1` are 0.41 nM and 1.96 nM.
For `CCN(CCn1ccc(-c2cc(C(F)(F)F)ccn2)n1)C(=O)c1cc(C)ccc1-n1nccn1`, in that order: 28 nM and 66.4 nM.
For `CCN(CCn1ccc(-c2ccc(F)cn2)n1)C(=O)c1cc(Cl)ccc1-n1nccn1`, the metabolised at 0.25 h, 5 µM in data set [4] was found to be 46.9%. The Kb in data set [1] amounted to 1.48 nM; in data set [2] it was 2.82 nM.
In the case of `CCN(CCn1ccc(-c2ccc(F)cn2)n1)C(=O)c1cc(F)ccc1-n1nccn1`, the metabolised at 0.25 h, 5 µM in data set [4] was 35.3%. In addition, the Kb in data set [1] came to 6.67 nM; in data set [2] it was 11.4 nM.
`Cc1ccc(-n2nccn2)c(C(=O)N2CCN(c3nc4cc(Cl)ccc4o3)CC[C@H]2C)c1` [SUVOREXANT]: the half-life in data set [3] is 9 h.
As for `Cc1ccc(-n2nccn2)c(C(=O)NCCn2ccc(-c3ccc(F)cn3)n2)c1`, the Kb in data set [1] amounted to 152 nM; in data set [2], 376 nM.
As for `Cc1ccc(-n2nccn2)c(C(=O)N(CCn2ccc(-c3ccc(F)cn3)n2)C(C)C)c1`, the Kb was found to be 38.5 nM in data set [1] and 37.9 nM in data set [2].
For `CCN(CCn1ccc(-c2cccc(C(F)(F)F)n2)n1)C(=O)c1cc(C)ccc1-n1nccn1`, the Kb in data set [1] was 3.19 nM; in data set [2] it was 3.92 nM.
In the same order, the values of `Cc1ccc(-n2nccn2)c(C(=O)N(C)CCn2ccc(-c3ccc(F)cn3)n2)c1` are 2.27 nM and 8.58 nM.
Turning to `CCN(CCn1ccc(-c2ccc(F)cn2)n1)C(=O)c1cc(C)ccc1-n1nccn1`, in data set [4], the metabolised at 0.25 h, 5 µM turned out to be 35%. Also, the antagonist dissociation constant (Kb) in data set [1] was determined as 0.43 nM; in data set [2], 0.89 nM.
Take `CCN(CCc1cc(-c2ccc(F)cn2)no1)C(=O)c1cc(C)ccc1-n1nccn1`: the antagonist equilibrium constant (Kb) in data set [1] was 45.5 nM; in data set [2] it was 32.2 nM.
